# Assay results: ChEMBL document CHEMBL4325934, “Discovery of 12-Thiazole Abietanes as Selective Inhibitors of the Human Metabolic Serine Hydrolase hABHD16A” (ACS Med Chem Lett, 2018)
# The source made the active and inactive calls. The calls are words filed in the database; no cut-off is given here.
# What was measured:
# [1] = target: T1, Phosphatidylserine lipase ABHD16A (Homo sapiens) (UniProt O95870); experiment: Inhibition of human ABHD16A expressed in HEK293 cells assessed as residual activity at 10 uM preincubated for 30 mins followed by 1-LG substrate addition and measured after 90 to 120 mins by fluorometric assay relative to control; type: cell-based
# T1 sequence (whole entry): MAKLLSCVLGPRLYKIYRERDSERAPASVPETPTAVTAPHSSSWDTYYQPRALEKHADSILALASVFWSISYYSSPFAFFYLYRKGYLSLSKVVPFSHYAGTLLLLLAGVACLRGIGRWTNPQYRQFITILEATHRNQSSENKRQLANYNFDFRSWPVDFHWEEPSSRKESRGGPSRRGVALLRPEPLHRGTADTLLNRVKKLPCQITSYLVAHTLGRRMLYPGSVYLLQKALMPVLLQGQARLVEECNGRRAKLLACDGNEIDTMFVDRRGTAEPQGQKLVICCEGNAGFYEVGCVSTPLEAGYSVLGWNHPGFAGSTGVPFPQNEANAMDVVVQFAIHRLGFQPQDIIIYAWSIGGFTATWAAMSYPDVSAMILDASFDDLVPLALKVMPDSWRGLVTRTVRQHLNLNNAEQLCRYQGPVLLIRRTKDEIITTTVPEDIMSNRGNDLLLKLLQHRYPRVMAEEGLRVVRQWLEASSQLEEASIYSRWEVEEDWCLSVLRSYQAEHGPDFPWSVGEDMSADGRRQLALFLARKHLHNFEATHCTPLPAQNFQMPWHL
# In short: (§1)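 Lysates of HEK293 cells transiently overexpressing human ABHD16A were pretreated 30 min with DMSO (control) or inhibitor, then 1-LG substrate was added (25 µM final), and liberated glycerol was measured. The single-concentration screen was at 10 µM, reported as % control activity (mean ± SD, n=2-3). Dose-responses used four concentrations (0.1-100 µM), duplicate wells, two independent experiments.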
# [2] = target: T2, ABHD12 (lysophosphatidylserine lipase) (Homo sapiens, UniProt Q8N2K0); experiment: Inhibition of human ABHD12 expressed in HEK293 cells assessed as residual activity at 10 uM preincubated for 30 mins followed by 1-AG substrate addition and measured after 90 to 120 mins by fluorometric assay relative to control; type: cell-based; conditions: HEK293 cells that express human ABHD12, probe 1-AG, read-out: Activity
# T2 sequence (Q8N2K0 whole entry): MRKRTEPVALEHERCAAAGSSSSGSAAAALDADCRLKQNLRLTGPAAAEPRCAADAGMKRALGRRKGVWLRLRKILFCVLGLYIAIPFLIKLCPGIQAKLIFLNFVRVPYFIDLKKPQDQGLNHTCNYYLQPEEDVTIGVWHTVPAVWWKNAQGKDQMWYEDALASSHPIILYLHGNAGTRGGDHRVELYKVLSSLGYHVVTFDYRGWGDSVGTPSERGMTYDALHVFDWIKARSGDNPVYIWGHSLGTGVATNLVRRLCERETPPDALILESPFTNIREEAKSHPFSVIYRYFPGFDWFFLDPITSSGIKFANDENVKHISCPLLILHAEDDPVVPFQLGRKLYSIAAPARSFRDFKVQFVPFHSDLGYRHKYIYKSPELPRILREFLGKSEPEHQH
# In short: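 Screened at 10 µM in lysates of HEK293 cells overexpressing human ABHD12, given as remaining hydrolase activity relative to control (mean ± SD, n=2-3).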
# [3] = target: T3, Phosphatidylserine lipase ABHD16A (Homo sapiens, UniProt O95870); experiment: Inhibition of human ABHD16A expressed in HEK293 cells preincubated for 30 mins followed by 1-LG substrate addition and measured after 90 to 120 mins by fluorometric assay; type: cell-based; in short: as §1
# T3 sequence (O95870 whole entry): T1 sequence (whole entry)
# [4] = target: T3, Phosphatidylserine lipase ABHD16A; experiment: Reversible inhibition of human ABHD16A expressed in HEK293 cells preincubated for 30 mins followed by 40 fold compound dilution and subsequent 1-LG substrate addition and measured at 30 mins time interval for 120 mins by fluorometric assay; type: cell-based
# In short: (§2)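 Reversibility test: hABHD16A-HEK293 lysate treated with inhibitor was rapidly diluted 40-fold before substrate addition. Inhibitor range extended up to 1 mM, and potency was compared with the routine assay (30 min pretreatment, 1-LG hydrolysis, glycerol read-out). Mean ± SD from two independent experiments.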
# [5] = target: T1, Phosphatidylserine lipase ABHD16A (Homo sapiens); experiment: Inhibition of human ABHD16A expressed in HEK293 cells assessed as residual activity at 100 uM preincubated for 30 mins followed by 1-LG substrate addition and measured after 90 to 120 mins by fluorometric assay relative to control; type: cell-based; in short: as §1
# [6] = target: T1, Phosphatidylserine lipase ABHD16A (Homo sapiens); experiment: Ratio of IC50 for reversible inhibition of human ABHD16A expressed in HEK293 cells to IC50 for inhibition of human ABHD16A expressed in HEK293 cells; type: cell-based; in short: as §2
# [7] = target: T4, Phosphatidylserine lipase ABHD16A (Rattus norvegicus) (UniProt Q6MG55); experiment: Inhibition of TAMRA-FP binding to ABHD16A in rat cerebellar membranes preincubated for 1 hr followed by TAMRA-FP addition measured after 1 hr by fluorescence based ABPP analysis; type: cell membranes; conditions: Cerebellum, Membrane
# T4 sequence (whole entry): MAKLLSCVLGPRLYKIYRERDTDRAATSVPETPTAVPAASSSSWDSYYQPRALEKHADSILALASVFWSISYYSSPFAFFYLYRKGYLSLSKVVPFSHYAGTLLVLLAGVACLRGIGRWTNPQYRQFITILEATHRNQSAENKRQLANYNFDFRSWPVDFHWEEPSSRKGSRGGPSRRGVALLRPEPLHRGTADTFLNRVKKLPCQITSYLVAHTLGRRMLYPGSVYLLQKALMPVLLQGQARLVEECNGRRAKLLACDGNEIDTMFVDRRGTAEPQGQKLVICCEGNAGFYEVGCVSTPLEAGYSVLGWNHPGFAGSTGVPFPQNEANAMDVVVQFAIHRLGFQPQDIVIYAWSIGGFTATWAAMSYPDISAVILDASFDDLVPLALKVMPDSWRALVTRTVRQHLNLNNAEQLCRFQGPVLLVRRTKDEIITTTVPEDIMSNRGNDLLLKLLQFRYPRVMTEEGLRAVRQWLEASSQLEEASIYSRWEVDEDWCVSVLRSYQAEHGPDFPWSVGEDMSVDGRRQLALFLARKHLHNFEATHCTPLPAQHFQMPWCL
# In short: (§3)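 Competitive ABPP in rat cerebellar membrane proteome: the proteome was pretreated with inhibitor, then labelled with the TAMRA-FP probe, and loss of band labelling was read by fluorescence. Reversible test inhibitors were used at 20 and 200 µM.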
# [8] = target: T4, Phosphatidylserine lipase ABHD16A (Rattus norvegicus); experiment: Inhibition of TAMRA-FP binding to ABHD16A in rat cerebellar membranes at 10 uM preincubated for 1 hr followed by TAMRA-FP addition measured after 1 hr by fluorescence based ABPP analysis; type: cell membranes; conditions: Cerebellum, Membrane
# [9] = target: T1, Phosphatidylserine lipase ABHD16A (Homo sapiens); experiment: Potency index, ratio of tetrahydrolipstatin IC50 to compound IC50 for inhibition of ABHD16A (unknown origin)
# [10] = target: T4, Phosphatidylserine lipase ABHD16A (Rattus norvegicus); experiment: Inhibition of TAMRA-FP binding to ABHD16A in rat cerebellar membranes at 1 uM preincubated for 1 hr followed by TAMRA-FP addition measured after 1 hr by fluorescence based ABPP analysis; type: cell membranes; conditions: Cerebellum, Membrane
# In short: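 Competitive ABPP on rat cerebellar membrane proteome. Proteome was pretreated with inhibitor, then labeled with the serine hydrolase probe TAMRA-FP. Loss of labeling of the band migrating at ~63 kDa, assigned as ABHD16A, was the read-out.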
# [11] = target: T4, Phosphatidylserine lipase ABHD16A (Rattus norvegicus); experiment: Inhibition of TAMRA-FP binding to ABHD16A in rat cerebellar membranes at 200 uM preincubated for 1 hr followed by TAMRA-FP addition measured after 1 hr by fluorescence based ABPP analysis; type: cell membranes; conditions: Cerebellum, Membrane; in short: as §3
# [12] = target: T1, Phosphatidylserine lipase ABHD16A (Homo sapiens); experiment: Inhibition of TAMRA-FP binding to human ABHD16A expressed in HEK293 cells at 20 to 200 uM preincubated for 1 hr followed by TAMRA-FP addition measured after 1 hr by fluorescence based ABPP analysis; type: cell-based
# [13] = target: Acyl-protein thioesterase 1 (Rattus norvegicus) (UniProt P70470); experiment: Binding affinity to LYPLA1 in rat cerebellar membranes at 10 uM measured after 1 hr by fluorescence based ABPP analysis; type: cell membranes; conditions: Cerebellum, Membrane
# Chain of Acyl-protein thioesterase 1 (Rattus norvegicus) (P70470 whole entry): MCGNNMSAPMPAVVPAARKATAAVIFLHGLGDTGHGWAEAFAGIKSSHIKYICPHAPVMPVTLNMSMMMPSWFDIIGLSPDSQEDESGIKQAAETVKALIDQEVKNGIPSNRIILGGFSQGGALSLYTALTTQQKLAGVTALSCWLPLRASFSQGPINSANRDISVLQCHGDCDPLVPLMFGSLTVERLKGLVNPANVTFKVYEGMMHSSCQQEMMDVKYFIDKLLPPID
# [14] = target: Acyl-protein thioesterase 2 (Rattus norvegicus) (UniProt Q9QYL8); experiment: Binding affinity to LYPLA2 in rat cerebellar membranes at 10 uM measured after 1 hr by fluorescence based ABPP analysis; type: cell membranes; conditions: Cerebellum, Membrane; in short: as §3
# Chain of Acyl-protein thioesterase 2 (Rattus norvegicus) (Q9QYL8 whole entry): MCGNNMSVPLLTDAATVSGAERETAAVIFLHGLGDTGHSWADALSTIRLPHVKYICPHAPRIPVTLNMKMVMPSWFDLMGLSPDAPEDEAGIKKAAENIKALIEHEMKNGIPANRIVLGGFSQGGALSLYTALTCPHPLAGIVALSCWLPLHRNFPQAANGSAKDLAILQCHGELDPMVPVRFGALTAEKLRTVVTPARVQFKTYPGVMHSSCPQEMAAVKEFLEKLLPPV
Activity [1] [%],activity at 10 µM [2] [%],Compound,other results
48.7,73.8,CCOC(=O)c1nc(-c2cc3c(cc2C(C)C)CC[C@H]2[C@](C)(C(=O)OC)CCC[C@]32C)cs1,
50.3,91.5,COC(=O)[C@]1(C)CCC[C@]2(C)c3cc(-c4cscn4)c(C(C)C)cc3CC[C@@H]12,
23,100,COC(=O)[C@]1(C)CCC[C@]2(C)c3cc(-c4csc(C)n4)c(C(C)C)cc3CC[C@@H]12,IC50 [3]: 3.4 to 3.6 µM; IC50 [4]: 41.1 µM; Activity [5]: 12%; Ratio IC50 [6]: 11.4; inhibition [7]: Dose-dependent effect
42.8,94.3,COC(=O)[C@]1(C)CCC[C@]2(C)c3cc(-c4csc(C#N)n4)c(C(C)C)cc3CC[C@@H]12,IC50 [3]: 4.9 to 5.2 µM; IC50 [4]: 31.6 µM; Activity [5]: 25%; Ratio IC50 [6]: 6.4; inhibition [11]: Active; inhibition [12]: inactive
99.3,96.6,COC(=O)[C@]1(C)CCC[C@]2(C)c3cc(-c4csc(-c5ccc(Cl)cc5)n4)c(C(C)C)cc3CC[C@@H]12,
73.8,89.8,COC(=O)[C@]1(C)CCC[C@]2(C)c3cc(-c4csc(-c5ccccc5)n4)c(C(C)C)cc3CC[C@@H]12,
86.6,101,COC(=O)[C@]1(C)CCC[C@]2(C)c3cc(-c4csc(-c5ccccc5Cl)n4)c(C(C)C)cc3CC[C@@H]12,
80.6,99.6,Cc1nc(-c2cc3c(cc2C(C)C)CC[C@H]2[C@](C)(C(N)=O)CCC[C@]32C)cs1,
58.2,103,COC(=O)[C@]1(C)CCC[C@]2(C)c3cc(-c4csc(N)n4)c(C(C)C)cc3CC[C@@H]12,

# The next lines start with the compound.
Compound,Activity [1] [%],activity at 10 µM [2] [%],other results
Cc1nc(-c2cc3c(cc2C(C)C)CC[C@H]2[C@](C)(C(=O)O)CCC[C@]32C)cs1,98.4,102,
COC(=O)[C@]1(C)CCC[C@]2(C)c3cc(-c4csc(C)[n+]4C)c(C(C)C)cc3CC[C@@H]12,82.7,92.8,
CC(C)c1cc2c(cc1-c1cscn1)[C@@]1(C)CCC[C@@](C)(C(=O)OCCO)[C@@H]1CC2,62.9,77.8,
CCCCCCCCCCC[C@@H](C[C@@H]1OC(=O)[C@H]1CCCCCC)OC(=O)[C@H](CC(C)C)NC=O,,,inhibition [8]: Active
COC(=O)[C@]1(C)CCC[C@]2(C)c3cc(-c4csc[n+]4C)c(C(C)C)cc3CC[C@@H]12,80.1,91.1,
COc1nn(-c2ccc(F)cc2)c(=O)o1,,,Ratio IC50 [9]: 5.3; inhibition [10]: Active
Cc1nc(-c2cc3c(cc2C(C)C)CC[C@H]2[C@](C)(CO)CCC[C@]32C)cs1,66.3,98.7,
CC(C)c1cc2c(cc1-c1cscn1)[C@@]1(C)CCC[C@@](C)(C(=O)O)[C@@H]1CC2,91.5,98.4,
CCCCCCCCCCCCCC1OC(=O)/C1=C\CCCCC(N)=O (configuration not stated),,,Ratio IC50 [9]: 1.3
CC(C)c1cc2c(cc1-c1cscn1)[C@@]1(C)CCC[C@@](C)(C(N)=O)[C@@H]1CC2,82.1,98.7,
CC[n+]1c(-c2cc3c(cc2C(C)C)CC[C@H]2[C@](C)(C(=O)OC)CCC[C@]32C)csc1C,81.5,91.1,
CCCCCCCCCC[C@@H]1C(=O)O[C@H]1CCc1ccc(OC)c(OC)c1 [PALMOSTATIN B],,,Ratio IC50 [9]: 1.7; IC50 [3]: 0.099 to 0.105 µM; IC50 [4]: 0.057 µM; Ratio IC50 [6]: 1.8; inhibition [8]: Active; Activity [13]: Active; Activity [14]: Active
CC(C)c1cc2c(cc1-c1cscn1)[C@@]1(C)CCC[C@@](C)(CO)[C@@H]1CC2,65.9,96.3,
CC(C)c1cc2c(cc1-c1csc(N)n1)[C@@]1(C)CCC[C@@](C)(CO)[C@@H]1CC2,74.6,87.8,
CC(C)c1cc2c(cc1-c1csc(N)n1)[C@@]1(C)CCC[C@@](C)(C(N)=O)[C@@H]1CC2,80,96.9,
